For one series, the system named is MCF-7 cells. The series is described as follows: Xenograft model of breast cancer. The series is classed as in vivo, BALB/c nude mice. In short, it runs like this: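 Female nude BALB/c mice (6 wk, 20–30 g, pathogen-free) received 7.5 × 10^6 MCF-7 cells in the right flank. Cells were cultured in DMEM with 10% FBS and penicillin/streptomycin. Tumors grew 4 weeks without hormone, then weekly s.c. 17β-oestradiol valerate (0.1 mg/kg, sesame oil). At ~100 mm3, mice were randomized and given a single i.v. dose (5 or 10 mg/kg) or saline. Calliper volumes, (L×W²)/2, were taken every 3 days for 30 days; ANOVA/t-test, P<0.05.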

Series [1] is classed as in vivo. To be noted: Pt in plasma, rat, intravenous.
Series [2] is described as follows: Pt excretion in urine and feces by atomic absorption spectroscopy. In kind it is in vivo, rat. To be noted: 24 h after intravenous administration.
The nature of another series: Histopathology. To be noted: H&E, day 28 after intravenous administration, mice. In kind it is in vivo, female Balb/c mice. In a few lines:
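Liver and kidney were fixed in 4% paraformaldehyde, moved to 70% ethanol after 20 h, and paraffin-embedded. Serial 8 μm medio-lateral sections were H&E-stained and examined by light microscopy at x20.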

The nature of series [3]: Cold sensitivity/hyperalgesia. Particulars: hindpaw withdrawal latency, 4.5 °C water. The series is classed as in vivo, rats. In a few lines: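 One rat hindpaw per immersion was placed in cold (4.5 °C) water. Paw-withdrawal latency was timed with a 1/100 s digital timer, with a 20 s maximum cutoff.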
Series [4] is described as follows: Sensitivity to noxious heat. In kind it is in vivo, rats. Particulars: hind paws. In short, it runs like this: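 After 15 min acclimation, radiant heat was applied to the rat hindpaw with a thermal paw stimulator. Intensity was set so vehicle-treated rats lifted or licked the paw at about 10 s. Withdrawal latency was recorded with a 20 s cutoff.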

The term Cmax denotes the peak of the concentration-time curve. The molecule `N.N.[Cl][Pt][Cl]` [cisplatin] gave an average tumor volume with MCF-7 cells (10 mg/kg single intravenous, after 30 days, saline 249.32±43.97) of 233.67±50.71 mm^3. The “reduction of tumor mass” value in the series with MCF-7 cells (solid tumor-bearing mice) is recorded as about 10%. In series [1], the “AUC0–24” value stood at 40.38±6.2 h-μg/ml, the CL was determined as 7.98 ± 1.2 mL/h and the Cmax was 22620 ± 1800 ng/mL. The “24-h cumulative Pt excretion” value in series [2] is recorded as 31.6±3.4%. In addition, in the series “Histopathology”, the “histopathological changes in kidneys” value was “focal subcapsular tubular vacuolization, dilated subcapsular space and consistent basophilia”; the “histopathological changes in liver” value was “dilated intra-lobular spaces and evident edema”. In series [3], the “cold hyperalgesia / hindpaw sensitivity to cold” value is reported as “significantly increased”. In addition, the “thermal response / hindpaw sensitivity to noxious heat” value in series [4] is reported as “significantly increased”.
